Test results published in ChEMBL document CHEMBL3259628, “Discovery of novel 2-((pyridin-3-yloxy)methyl)piperazines as α7 nicotinic acetylcholine receptor modulators for the treatment of inflammatory disorders” (J Med Chem, 2014).
The source made the active and inactive calls. The calls are words filed in the database; no cut-off is given here.

Assays:
Mus musculus [1] = test: Antiinflammatory activity against ovalbumin-induced allergic lung inflammation BALB/c mouse model assessed as reduction in total blood cells in brochoalveolar lavage fluid at 30 mg/kg, po bid administered on day 29 to 31 post ovalbumin challenge measured 8 hrs post last challenge relative to vehicle-treated control; type: functional, organism-based; set-up: dose 30 mg/kg
Outline: (§1)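 Balb/c mice sensitized with ovalbumin by IP injection on days 1 and 14, then challenged intranasally with 100 μg ovalbumin on days 29, 30 and 31. Compound in saline given orally starting 30 min before each challenge; groups of six mice. Sham groups were saline-sensitized and allergen-challenged. BAL taken 8 h after the last challenge, with differential cell counts on slides.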

[2] = biological target: Neuronal acetylcholine receptor subunit alpha-7 (Rattus norvegicus, UniProt Q05941); test: Inhibition of biotinylated alpha-bungarotoxin binding to alpha7 nAChR in rat PC12 cells by FACS analysis; type: cell-based, PC-12
Outline: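 Rat PC12 cells in binding buffer (PBS, 1.0% FBS, 0.02% sodium azide), 0.1% DMSO; biotinylated α-bungarotoxin 10 nM final, 1 h at room temperature; nonspecific binding defined with 1.5 μM unlabeled toxin. After washing, phycoerythrin-streptavidin 1.0 μg/mL final, 15 min in the dark; read by FACS. Screened at 10 and 1 μM, then eight-point 3-fold dilution IC50; mean of two or more experiments.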

Mus musculus [3] = test: Antiinflammatory activity against ovalbumin-induced allergic lung inflammation BALB/c mouse model assessed as reduction in eosinophils in brochoalveolar lavage fluid at 30 mg/kg, po bid administered on day 29 to 31 post ovalbumin challenge measured 8 hrs post last challenge relative to vehicle-treated control; type: functional, organism-based; set-up: dose 30 mg/kg; outline: as §1
[4] = Oral bioavailability in rat at 15 mg/kg; type: ADME, organism-based; conditions: in vivo
Cytochrome P450 2C9 = Cytochrome P450 2C9 (Homo sapiens, UniProt P11712); test: Inhibition of CYP2C9 (unknown origin); type: ADME
Outline: (§2)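 Each of five Cyp isoforms assayed with single probe substrates rather than a substrate cocktail. Run in duplicate at Cerep. IC50 lines come from a 5-concentration titration curve.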

Mus musculus [5] = test: Antiinflammatory activity against ovalbumin-induced allergic lung inflammation BALB/c mouse model assessed as reduction in eosinophils in brochoalveolar lavage fluid at 0.2 mg/kg, po bid administered on day 29 to 31 post ovalbumin challenge measured 8 hrs post last challenge relative to vehicle-treated control; type: functional, organism-based; set-up: dose 0.2 mg/kg; outline: as §1
Rattus norvegicus = species on record: Rattus norvegicus; test: Inhibition of rat sodium channel site 2 at 10 uM
Outline: (§3)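 Receptor, ion channel and transporter binding panel run at Cerep in duplicate. Percent inhibition measured at 10 μM compound.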

[6] = Half life in rat at 1 mg/kg, iv; type: ADME, organism-based; set-up: dose 1 mg/kg, route intravenous; conditions: in vivo
[7] = Ratio of drug uptake in brain to plasma in iv dosed mouse measured after 5 to 30 mins; type: ADME, organism-based; conditions: brain and plasma, read-out: BPR
Mus musculus [8] = test: Antiinflammatory activity against ovalbumin-induced allergic lung inflammation BALB/c mouse model assessed as reduction in eosinophils in brochoalveolar lavage fluid at 5 mg/kg, po bid administered on day 29 to 31 post ovalbumin challenge measured 8 hrs post last challenge relative to vehicle-treated control; type: functional; outline: as §1
[9] = Clearance in rat at 1 mg/kg, iv; type: ADME, organism-based; set-up: dose 1 mg/kg, route intravenous; conditions: in vivo
Mus musculus [10] = test: Antiinflammatory activity against ovalbumin-induced allergic lung inflammation BALB/c mouse model assessed as reduction in neutrophils in brochoalveolar lavage fluid at 1 mg/kg, po bid administered on day 29 to 31 post ovalbumin challenge measured 8 hrs post last challenge relative to vehicle-treated control; type: functional; conditions: Bronchoalveolar lavage; outline: as §1
[11] = Cmax in mouse at 5 mg/kg, po; type: ADME, organism-based; set-up: dose 5 mg/kg, route oral; conditions: in vivo
Mus musculus [12] = test: Antiinflammatory activity against ovalbumin-induced allergic lung inflammation BALB/c mouse model assessed as reduction in neutrophils in brochoalveolar lavage fluid at 5 mg/kg, po bid administered on day 29 to 31 post ovalbumin challenge measured 8 hrs post last challenge relative to vehicle-treated control; type: functional; conditions: Bronchoalveolar lavage; outline: as §1
[13] = Half life in mouse at 1 mg/kg, iv; type: ADME, organism-based; set-up: dose 1 mg/kg, route intravenous; conditions: in vivo
[14] = Half life in rat at 15 mg/kg, po; type: ADME, organism-based; set-up: dose 15 mg/kg, route oral; conditions: in vivo
Mus musculus [15] = test: Antiinflammatory activity against ovalbumin-induced allergic lung inflammation BALB/c mouse model assessed as reduction in total blood cells in brochoalveolar lavage fluid at 0.2 mg/kg, po bid administered on day 29 to 31 post ovalbumin challenge measured 8 hrs post last challenge relative to vehicle-treated control; type: functional, organism-based; set-up: dose 0.2 mg/kg; outline: as §1
[16] = Cmax in rat at 15 mg/kg, po; type: ADME, organism-based; set-up: dose 15 mg/kg, route oral; conditions: in vivo
[17] = biological target: Histamine H3 receptor (Homo sapiens) (UniProt Q9Y5N1); test: Inhibition of human histamine H3 receptor at 10 uM; outline: as §3
Mus musculus [18] = test: Antiinflammatory activity against ovalbumin-induced allergic lung inflammation BALB/c mouse model assessed as reduction in neutrophils in brochoalveolar lavage fluid at 0.2 mg/kg, po bid administered on day 29 to 31 post ovalbumin challenge measured 8 hrs post last challenge relative to vehicle-treated control; type: functional, organism-based; set-up: dose 0.2 mg/kg; conditions: Bronchoalveolar lavage; outline: as §1
Cytochrome P450 3A4 = Cytochrome P450 3A4 (Homo sapiens, UniProt P08684); test: Inhibition of CYP3A4 (unknown origin); type: ADME; outline: as §2
Mus musculus [19] = test: Antiinflammatory activity against ovalbumin-induced allergic lung inflammation BALB/c mouse model assessed as reduction in neutrophils in brochoalveolar lavage fluid at 30 mg/kg, po bid administered on day 29 to 31 post ovalbumin challenge measured 8 hrs post last challenge relative to vehicle-treated control; type: functional, organism-based; set-up: dose 30 mg/kg; conditions: Bronchoalveolar lavage; outline: as §1
[20] = biological target: Voltage-gated inwardly rectifying potassium channel KCNH2 (Homo sapiens, UniProt Q12809); test: Inhibition of human ERG by whole-cell voltage clamp assay
[21] = Oral bioavailability in mouse at 5 mg/kg; type: ADME, organism-based; conditions: in vivo
Mus musculus [22] = test: Antiinflammatory activity against ovalbumin-induced allergic lung inflammation BALB/c mouse model assessed as reduction in total blood cells in brochoalveolar lavage fluid at 1 mg/kg, po bid administered on day 29 to 31 post ovalbumin challenge measured 8 hrs post last challenge relative to vehicle-treated control; type: functional; outline: as §1
[23] = Clearance in mouse at 1 mg/kg, iv; type: ADME, organism-based; set-up: dose 1 mg/kg, route intravenous; conditions: in vivo
Mus musculus [24] = test: Antiinflammatory activity against ovalbumin-induced allergic lung inflammation BALB/c mouse model assessed as reduction in total blood cells in brochoalveolar lavage fluid at 5 mg/kg, po bid administered on day 29 to 31 post ovalbumin challenge measured 8 hrs post last challenge relative to vehicle-treated control; type: functional; outline: as §1
Cytochrome P450 2D6 = Cytochrome P450 2D6 (Homo sapiens, UniProt P10635); test: Inhibition of CYP2D6 (unknown origin); type: ADME; outline: as §2
Mus musculus [25] = test: Antiinflammatory activity against ovalbumin-induced allergic lung inflammation BALB/c mouse model assessed as reduction in eosinophils in brochoalveolar lavage fluid at 1 mg/kg, po bid administered on day 29 to 31 post ovalbumin challenge measured 8 hrs post last challenge relative to vehicle-treated control; type: functional; outline: as §1
Cytochrome P450 2C19 = Cytochrome P450 2C19 (Homo sapiens, UniProt P33261); test: Inhibition of CYP2C19 (unknown origin); type: ADME; outline: as §2
[26] = biological target: Neuronal acetylcholine receptor; alpha4/beta2 (Homo sapiens, UniProt P17787+P43681); test: Inhibition of human alpha4beta2 nAChR at 10 uM by binding assay
[27] = Half life in mouse at 5 mg/kg, po; type: ADME, organism-based; set-up: dose 5 mg/kg, route oral; conditions: in vivo
Cytochrome P450 1A2 = Cytochrome P450 1A2 (Homo sapiens, UniProt P05177); test: Inhibition of CYP1A2 (unknown origin); type: ADME; outline: as §2
Chain of Cytochrome P450 1A2 (P05177 whole entry): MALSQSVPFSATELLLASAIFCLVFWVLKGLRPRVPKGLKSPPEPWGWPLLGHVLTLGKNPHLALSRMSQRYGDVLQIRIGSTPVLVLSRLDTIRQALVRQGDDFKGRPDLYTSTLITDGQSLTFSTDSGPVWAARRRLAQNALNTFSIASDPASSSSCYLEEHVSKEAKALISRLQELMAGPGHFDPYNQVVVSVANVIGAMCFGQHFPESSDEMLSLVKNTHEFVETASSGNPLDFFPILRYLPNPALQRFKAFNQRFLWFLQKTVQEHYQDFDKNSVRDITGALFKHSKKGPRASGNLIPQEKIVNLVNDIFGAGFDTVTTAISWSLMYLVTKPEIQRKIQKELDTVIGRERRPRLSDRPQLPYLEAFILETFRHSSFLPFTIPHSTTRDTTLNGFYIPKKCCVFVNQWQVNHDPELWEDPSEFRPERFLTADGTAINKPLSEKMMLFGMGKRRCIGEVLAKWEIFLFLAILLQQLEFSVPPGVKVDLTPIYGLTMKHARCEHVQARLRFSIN

Chain of Voltage-gated inwardly rectifying potassium channel KCNH2 (Q12809 whole entry): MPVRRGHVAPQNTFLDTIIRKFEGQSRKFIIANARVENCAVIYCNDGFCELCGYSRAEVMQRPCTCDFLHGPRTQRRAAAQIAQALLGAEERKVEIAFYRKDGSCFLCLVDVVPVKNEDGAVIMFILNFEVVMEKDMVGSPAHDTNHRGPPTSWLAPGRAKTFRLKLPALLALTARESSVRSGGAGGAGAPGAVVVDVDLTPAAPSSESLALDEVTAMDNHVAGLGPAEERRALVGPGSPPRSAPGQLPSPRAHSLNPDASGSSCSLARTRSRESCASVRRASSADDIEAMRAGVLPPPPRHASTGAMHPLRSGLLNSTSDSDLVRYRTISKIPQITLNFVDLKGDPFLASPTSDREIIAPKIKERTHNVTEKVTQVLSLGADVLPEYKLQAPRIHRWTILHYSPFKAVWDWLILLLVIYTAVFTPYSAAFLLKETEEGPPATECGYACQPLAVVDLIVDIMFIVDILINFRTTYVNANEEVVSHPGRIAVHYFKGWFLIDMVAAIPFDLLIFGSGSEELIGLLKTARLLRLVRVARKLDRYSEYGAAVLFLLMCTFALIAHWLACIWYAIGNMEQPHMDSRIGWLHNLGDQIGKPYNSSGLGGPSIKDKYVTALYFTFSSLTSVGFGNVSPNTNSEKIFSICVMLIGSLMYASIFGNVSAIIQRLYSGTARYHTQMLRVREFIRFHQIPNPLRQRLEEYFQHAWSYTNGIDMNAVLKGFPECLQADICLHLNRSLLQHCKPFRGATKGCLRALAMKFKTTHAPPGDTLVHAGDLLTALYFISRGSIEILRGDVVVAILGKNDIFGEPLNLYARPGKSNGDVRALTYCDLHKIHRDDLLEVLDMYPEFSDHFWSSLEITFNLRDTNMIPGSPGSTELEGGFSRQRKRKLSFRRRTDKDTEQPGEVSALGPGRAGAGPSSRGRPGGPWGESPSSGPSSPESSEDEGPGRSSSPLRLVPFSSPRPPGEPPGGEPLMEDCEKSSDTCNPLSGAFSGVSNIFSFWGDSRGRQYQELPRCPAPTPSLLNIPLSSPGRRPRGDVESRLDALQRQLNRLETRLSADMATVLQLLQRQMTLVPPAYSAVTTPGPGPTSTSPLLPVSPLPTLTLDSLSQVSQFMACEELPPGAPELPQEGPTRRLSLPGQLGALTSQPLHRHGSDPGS
Chain of Cytochrome P450 2C9 (P11712 whole entry, canonical isoform): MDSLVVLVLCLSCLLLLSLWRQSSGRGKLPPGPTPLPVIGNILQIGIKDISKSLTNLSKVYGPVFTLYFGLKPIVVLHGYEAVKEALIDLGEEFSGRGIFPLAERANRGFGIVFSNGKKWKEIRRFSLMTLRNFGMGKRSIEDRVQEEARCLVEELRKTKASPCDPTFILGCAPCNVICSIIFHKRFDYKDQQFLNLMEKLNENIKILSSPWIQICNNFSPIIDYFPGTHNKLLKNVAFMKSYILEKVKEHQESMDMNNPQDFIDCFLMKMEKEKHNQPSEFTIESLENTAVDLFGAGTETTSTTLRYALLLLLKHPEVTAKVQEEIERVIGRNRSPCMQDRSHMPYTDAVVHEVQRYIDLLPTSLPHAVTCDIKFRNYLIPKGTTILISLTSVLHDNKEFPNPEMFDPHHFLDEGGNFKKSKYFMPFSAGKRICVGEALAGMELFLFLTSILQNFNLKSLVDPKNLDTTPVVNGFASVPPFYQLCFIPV
Chain of Neuronal acetylcholine receptor subunit alpha-7 (Q05941 whole entry): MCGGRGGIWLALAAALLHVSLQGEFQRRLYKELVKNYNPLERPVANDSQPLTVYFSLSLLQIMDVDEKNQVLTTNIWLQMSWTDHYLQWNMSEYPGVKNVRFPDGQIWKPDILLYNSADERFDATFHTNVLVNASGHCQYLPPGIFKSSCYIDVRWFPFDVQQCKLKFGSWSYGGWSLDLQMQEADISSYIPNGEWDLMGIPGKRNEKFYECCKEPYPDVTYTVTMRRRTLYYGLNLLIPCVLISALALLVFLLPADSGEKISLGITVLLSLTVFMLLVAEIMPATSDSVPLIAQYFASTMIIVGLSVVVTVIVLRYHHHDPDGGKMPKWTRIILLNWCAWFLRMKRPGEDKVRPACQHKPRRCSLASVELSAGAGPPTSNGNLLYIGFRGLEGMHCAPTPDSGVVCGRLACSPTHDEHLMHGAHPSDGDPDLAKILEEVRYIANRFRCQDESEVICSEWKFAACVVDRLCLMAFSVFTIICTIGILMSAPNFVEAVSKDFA
Chain of Cytochrome P450 2D6 (P10635 whole entry): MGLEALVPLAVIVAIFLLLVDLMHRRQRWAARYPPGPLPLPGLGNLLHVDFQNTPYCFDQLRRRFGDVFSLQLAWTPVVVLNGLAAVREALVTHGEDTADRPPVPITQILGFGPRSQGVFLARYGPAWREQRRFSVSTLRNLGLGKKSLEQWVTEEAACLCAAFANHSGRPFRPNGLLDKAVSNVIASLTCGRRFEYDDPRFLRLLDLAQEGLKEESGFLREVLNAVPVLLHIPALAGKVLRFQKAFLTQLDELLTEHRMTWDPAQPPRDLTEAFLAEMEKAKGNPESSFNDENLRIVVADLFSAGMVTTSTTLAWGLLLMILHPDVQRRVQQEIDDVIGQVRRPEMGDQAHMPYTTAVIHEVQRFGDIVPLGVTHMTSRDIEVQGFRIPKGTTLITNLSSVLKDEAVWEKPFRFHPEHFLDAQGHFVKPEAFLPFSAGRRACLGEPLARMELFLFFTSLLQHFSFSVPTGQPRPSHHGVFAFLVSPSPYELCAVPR
Chain of Histamine H3 receptor (Homo sapiens) (Q9Y5N1 whole entry): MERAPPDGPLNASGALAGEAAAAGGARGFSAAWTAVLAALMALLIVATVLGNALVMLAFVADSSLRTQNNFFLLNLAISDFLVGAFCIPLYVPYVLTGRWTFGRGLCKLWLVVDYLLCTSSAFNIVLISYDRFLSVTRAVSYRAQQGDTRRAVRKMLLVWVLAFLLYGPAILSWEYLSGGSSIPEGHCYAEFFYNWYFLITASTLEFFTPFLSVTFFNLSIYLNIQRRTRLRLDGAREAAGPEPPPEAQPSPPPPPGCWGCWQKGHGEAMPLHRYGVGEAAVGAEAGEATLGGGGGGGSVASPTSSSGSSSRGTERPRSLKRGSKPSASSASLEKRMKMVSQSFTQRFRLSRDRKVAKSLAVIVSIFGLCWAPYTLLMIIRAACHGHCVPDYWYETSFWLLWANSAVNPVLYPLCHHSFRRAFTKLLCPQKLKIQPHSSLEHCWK
Chain of Cytochrome P450 3A4 (P08684 whole entry): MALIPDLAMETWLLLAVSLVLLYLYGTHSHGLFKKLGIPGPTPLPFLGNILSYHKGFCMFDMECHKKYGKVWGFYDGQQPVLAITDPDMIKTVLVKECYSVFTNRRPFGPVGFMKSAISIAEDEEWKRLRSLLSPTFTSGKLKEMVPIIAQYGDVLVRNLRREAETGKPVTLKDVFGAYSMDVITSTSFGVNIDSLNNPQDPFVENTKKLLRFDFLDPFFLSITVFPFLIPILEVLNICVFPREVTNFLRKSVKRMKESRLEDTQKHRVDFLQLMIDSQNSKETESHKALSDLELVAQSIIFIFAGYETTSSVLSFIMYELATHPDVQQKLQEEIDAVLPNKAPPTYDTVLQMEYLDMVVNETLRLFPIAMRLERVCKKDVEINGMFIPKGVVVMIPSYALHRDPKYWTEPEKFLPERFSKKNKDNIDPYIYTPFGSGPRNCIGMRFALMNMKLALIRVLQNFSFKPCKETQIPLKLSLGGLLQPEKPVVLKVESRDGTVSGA
Chain of Cytochrome P450 2C19 (P33261 whole entry): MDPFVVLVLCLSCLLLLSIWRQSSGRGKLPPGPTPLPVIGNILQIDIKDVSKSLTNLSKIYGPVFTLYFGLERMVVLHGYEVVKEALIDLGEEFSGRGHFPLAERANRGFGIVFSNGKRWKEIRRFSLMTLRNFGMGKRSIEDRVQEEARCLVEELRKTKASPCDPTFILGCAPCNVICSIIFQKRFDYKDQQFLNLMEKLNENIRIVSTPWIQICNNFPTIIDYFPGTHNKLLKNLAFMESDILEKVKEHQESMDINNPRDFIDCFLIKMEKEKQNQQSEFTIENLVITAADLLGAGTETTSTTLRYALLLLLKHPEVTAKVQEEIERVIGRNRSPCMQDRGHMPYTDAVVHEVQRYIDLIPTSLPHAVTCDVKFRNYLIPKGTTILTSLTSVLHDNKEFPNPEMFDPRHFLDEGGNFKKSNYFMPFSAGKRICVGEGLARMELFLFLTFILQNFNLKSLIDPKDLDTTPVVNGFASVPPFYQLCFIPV

COc1ccc(NC(=O)N2CCNC[C@@H]2COc2cccnc2)cc1.Cl
inhibition (Mus musculus [1]): inactive
IC50 [2]: 0.019 µM
inhibition (Mus musculus [3]): inactive
bioavailability [4]: 89%
IC50 (Cytochrome P450 2C9): > 100 µM
inhibition (Mus musculus [5]): inactive
inhibition (Rattus norvegicus): 48%
half-life [6]: 1.22 h
Kp [7]: ≤ 0.06
inhibition in vivo at 5 mg/kg (Mus musculus [8]): 74%
clearance [9]: 86 mL/min/kg
inhibition in vivo at 1 mg/kg (Mus musculus [10]): 61%
Cmax [11]: 950 nM
inhibition in vivo at 5 mg/kg (Mus musculus [12]): 70%
half-life [13]: 0.65 h
half-life [14]: 2.35 h
inhibition (Mus musculus [15]): inactive
Cmax [16]: 751 ng/mL
inhibition [17]: 86%
inhibition (Mus musculus [18]): inactive
IC50 (Cytochrome P450 3A4): > 100 µM
inhibition (Mus musculus [19]): inactive
IC50 [20]: 31 µM
bioavailability [21]: 76%
inhibition in vivo at 1 mg/kg (Mus musculus [22]): 53%
clearance [23]: 103 mL/min/kg
inhibition in vivo at 5 mg/kg (Mus musculus [24]): 63%
IC50 (Cytochrome P450 2D6): > 100 µM
inhibition in vivo at 1 mg/kg (Mus musculus [25]): 48%
IC50 (Cytochrome P450 2C19): > 100 µM
inhibition [26]: 10%
half-life [27]: 1.73 h
IC50 (Cytochrome P450 1A2): > 100 µM
